Tb hexokinase: Trypanosoma brucei hexokinase 1 inhibitors, primary screen, biochemical, G6PDH-coupled NADH absorbance, MLSCN library | hexokinase 1 [Trypanosoma brucei] | recombinant TbHK1, G6PDH-coupled NADH A340 | inhibition, % at 10 µM | 220,000 compounds, 0.11% hits | AID 1430, 2008;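 active means inhibition of 50% or more in the single-dose primary screen; inactive means inhibition below 50%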
PGE2 EP2 inh: human EP2 receptor antagonists, primary screen, TR-FRET cAMP, C6 glioma cells | C6 glioma cells expressing human EP2; cells stimulated with saturating PGE2 | Prostaglandin E2 receptor EP2 subtype (Homo sapiens), P43116 | inhibition, % at 25 µM | 260,000 compounds, 0.52% hits;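 active means percent inhibition above 40 after rounding to a whole number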;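 further: rat C6 glioma host cells with rolipram phosphodiesterase inhibitor present; the protocol text gives 20 µM as final concentration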
Target sequence (P43116 whole entry, looked up): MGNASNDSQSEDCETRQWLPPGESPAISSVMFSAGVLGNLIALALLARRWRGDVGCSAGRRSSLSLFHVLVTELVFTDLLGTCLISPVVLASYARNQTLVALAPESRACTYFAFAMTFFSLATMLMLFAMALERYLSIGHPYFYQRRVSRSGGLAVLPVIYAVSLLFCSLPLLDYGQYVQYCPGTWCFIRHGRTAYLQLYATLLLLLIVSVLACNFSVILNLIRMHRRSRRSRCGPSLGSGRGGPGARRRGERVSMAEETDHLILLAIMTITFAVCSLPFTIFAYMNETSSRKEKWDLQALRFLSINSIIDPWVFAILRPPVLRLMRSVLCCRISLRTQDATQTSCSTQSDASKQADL
PfG6PD inh: PfG6PD enzyme inhibitors, primary screen, biochemical, fluorescence intensity, uHTS. PfGluPho enzyme, NADPH resazurin-diaphorase fluorescence. inhibition, % at 20 µM. 350,000 compounds, 0.78% hits. AID 504690, 2011;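 active means inhibition reaching at least a set limit at 20 µM in the primary screen, cut at about 59% in these data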
PHOSPHO1 block: PubChem AID 1565; Phosphoethanolamine/phosphocholine phosphatase (Homo sapiens), Q8TCT1; recombinant PHOSPHO1, absorbance phosphatase assay; inhibition, % at 13.3 µM; 290,000 compounds, 1.1% hits; in the data active means inhibition above about 60%
Target sequence (Q8TCT1 whole entry, looked up): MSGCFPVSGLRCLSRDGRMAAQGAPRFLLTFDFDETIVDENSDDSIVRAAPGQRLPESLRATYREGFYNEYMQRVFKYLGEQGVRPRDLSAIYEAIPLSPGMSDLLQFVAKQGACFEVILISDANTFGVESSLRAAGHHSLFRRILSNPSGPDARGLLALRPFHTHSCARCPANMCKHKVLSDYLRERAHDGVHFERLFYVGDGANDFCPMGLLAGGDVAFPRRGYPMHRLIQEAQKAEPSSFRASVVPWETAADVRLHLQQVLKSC
HKDC1 inh: HKDC1 hexokinase inhibitors, primary screen, biochemical, fluorescence, uHTS; recombinant HKDC1, G6PDH/diaphorase resazurin coupled fluorescence; 340,000 compounds, 0.16% hits; inhibition, % at 20 µM; Q2TB90;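 active means inhibition above about 35% when tested at 20 µM, limit read from the data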
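Test system: recombinant HKDC1 (HK5) hexokinase enzyme, produced in-house; Amount: enzyme 5 µg/mL final; Buffer or medium: Tris pH 8.0 buffer with MgCl2, Tween-20, BSA, BME; Reagent: glucose and ATP substrates; Doses: 20 µM test compound, 1% DMSO; Incubation: 90 min reaction incubation at room temperature, dark; Detection: resorufin fluorescence at 613 nm.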
EP2 mod: EP2 receptor modulators, cAMP readout, primary screen, cell-based, HTRF cAMP, PGE2 stimulation; AID 940, 2007; 260,000 compounds, 0.83% hits; induction, % at 25 µM; EP2-expressing cells, cAMP HTRF FRET, PGE2 co-stimulation;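 active means compounds whose cAMP rise, as percent of the full-agonist control response, exceeds 60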;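 further: rat C6 glioma line stably carrying human EP2 under a CMV promoter; the protocol text gives 20 µM as final concentration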
PfG6PD confirm: PfG6PD inhibitors, hit retest, confirmation, biochemical, fluorescence intensity, single concentration. shares compounds with PfG6PD inh. recombinant PfGluPho, NADPH-diaphorase-resazurin fluorescence. inhibition, % at 20 µM. 2,400 compounds, 34% hits. AID 504753, 2011;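 active means inhibition of at least 50% at 20 µM in any single replicate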
Diaphorase 10uM: diaphorase inhibitors and chemical oxidizers, confirmation, counter-screen for P. falciparum G6PD inhibitor project, biochemical, fluorescence intensity, 10 µM NADPH; shares compounds with PfG6PD inh; diaphorase-coupled resazurin reduction, NADPH 10 uM; inhibition, % at 20 µM; 820 compounds, 39% hits;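 active means average inhibition reaching 50% or more with the compound at 20 µM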;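 further: resorufin red fluorescence formed as diaphorase reduces resazurin using NADPH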
Diaphorase 30uM: diaphorase inhibitors and chemical oxidizers, confirmation, counter-screen for P. falciparum G6PD inhibitor project, biochemical, fluorescence intensity, 30 µM NADPH. shares compounds with PfG6PD inh. Diaphorase/resazurin coupled assay, resorufin fluorescence. inhibition, % at 20 µM. 820 compounds, 29% hits;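 active means inhibition averaging 50% or more, tested at 20 µM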
Hits are given with their value; 0 = inactive; - = no result given. Compounds with a hit are over-represented: about 2.5% of the library has one in this group of screens.

SMILES	Tb hexokinase	PGE2 EP2 inh	PfG6PD inh	PHOSPHO1 block	HKDC1 inh	EP2 mod	PfG6PD confirm	others
CCc1cc2cc3c(cc2nc1SCC(=O)NC1CCCC1)OCCO3	-	0	-	-	-	0	-
CCCCc1nc(Cl)c(CN2CCc3c(nc(N4CCCC(C)C4)[nH]c3=O)C2)[nH]1 (stereo not given)	-	-	-	-	-	0	-
CC(CC(=O)Nc1nc2c(s1)C(=O)CC(C)(C)C2)c1ccccc1 (stereo not given)	-	0	-	-	-	0	-
COc1cccc(C=Nc2cc(C(C)C)c(O)cc2C)c1O	-	-	114.0	-	0	-	66.5	Diaphorase 10uM=0;Diaphorase 30uM=0
O=C(Oc1nsnc1N1CCOCC1)N(c1ccccc1)c1ccccc1	0	0	0	0	0	0	-
COc1ccc(-n2c(C)cc(C(=O)CSc3nnc(-c4ccoc4C)n3C)c2C)cc1	0	0	66.7	0	0	0	0
CCN(CC)CCCN1C=C2C(=O)C(C)(OC(=O)CCc3ccccc3)C(=O)C=C2C=C1c1ccc(C#N)cc1 (stereo not given)	0	0	0	0	0	0	-
C=CCN1CCN(C(c2ccc(Cl)cc2)c2nnnn2CCOC)CC1 (stereo not given)	-	0	-	-	-	0	-
Nc1cc2nc[nH]c2cc1N	0	0	59.7	0	0	0	0
COc1ccc2c(c1)OC1(CCN(CC(O)c3cn(C)c4ccccc34)CC1)CC2O (stereo not given)	-	0	-	-	-	0	-
Cc1ccc2nc(SCC(=O)c3ccc4c(c3)OCO4)[nH]c2c1	0	0	0	0	0	0	-
O=C(Nc1c(F)c(F)cc(F)c1F)c1nc2ncccn2n1	-	0	-	-	-	0	-
Nc1cccc(C(=O)Nc2ccc3nc(-c4ccccn4)[nH]c3c2)c1	-	0	-	-	-	0	-
Cc1ccc(S(=O)(=O)Nc2ccc3c4c(cccc24)CC3)c(C)c1	0	0	73.9	-	0	-	0
Cc1ccc2nc(SCC(=O)N/N=C/c3ccco3)cc(C)c2c1	0	0	69	0	0	0	50	Diaphorase 10uM=66;Diaphorase 30uM=0
COC(=O)[C@H](CC(C)C)N1Cc2cc(OC)cc(OC)c2-c2ccccc2S1(=O)=O	-	-	65	-	0	-	0
Cc1cc(C)n2c(=S)[nH]nc2n1	0	0	71.0	96.1	0	0	0
Cc1cc(NS(=O)(=O)c2ccc(NC(=O)CSc3nc4ncc(Cl)cc4[nH]3)cc2)nc(C)n1	0	0	0	0	0	0	-
COc1cc(C(=O)N2C3CCC2CC(c2ccc(F)cc2)C3)cc(OC)c1OC (stereo not given)	-	0	-	-	-	0	-
O=C(CN1N=C(c2ccccc2)Cn2c(cc3ccccc32)C1=O)NCC1CCCO1 (stereo not given)	-	0	-	-	-	0	-
CC1(C)Cc2c(sc3nc4n(-c5ccccc5)c(=O)c(CCC(=O)O)nn4c(=O)c23)CO1	0	0	104.1	0	0	0	91.2	Diaphorase 10uM=0;Diaphorase 30uM=0
CCOC(=O)NC(N(O)c1cccc(Cl)c1)C(Cl)(Cl)Cl (stereo not given)	0	0	85	0	0	0	0
CCC(C)(C)NC(=O)C(c1ccc(C)cc1)N(Cc1cccs1)C(=O)c1ccc2c(c1)OCCO2 (stereo not given)	0	-	62	0	0	0	0
O=S(=O)(c1ccccc1)c1cccc(S(=O)(=O)N2CCCc3ccccc32)c1	-	0	-	-	-	0	-
Cc1ccc2c(c1)c1ccc3c(c1n2C)C(=O)C=CC3=O	0	0	65.8	0	0	0	0
SMILES	Tb hexokinase	PGE2 EP2 inh	PfG6PD inh	PHOSPHO1 block	HKDC1 inh	EP2 mod	PfG6PD confirm	others
C=CCn1c(SCC(=O)Nc2ccc(F)cc2)nnc1-c1cnccn1	-	-	64.3	0	0	-	0
Nc1nonc1-n1nnc(C(=O)N/N=C/c2cccc(F)c2)c1-c1ccc2c(c1)OCO2	-	-	105.8	0	0	-	85.1	Diaphorase 10uM=74.7;Diaphorase 30uM=65.1
CCN(CC)CCNC(=O)CCCCn1c(=S)[nH]c2c([nH]c3ccc(OC)cc32)c1=O	0	0	64.3	95.0	0	0	47.2	Diaphorase 10uM=0;Diaphorase 30uM=0
O=C1C=CC2=C3c4cc(O)c(O)cc4CC3(O)COC2=C1O (stereo not given)	-	0	81	-	0	0	68	Diaphorase 10uM=0;Diaphorase 30uM=0
CCn1c(CN2CCc3c(nc(N4CCCC4)[nH]c3=O)C2)nc2ccccc21	-	-	-	-	-	0	-
O=C(Cc1cccs1)Nc1nnc(SCC(=O)N2CCCCC2)s1	0	0	0	0	0	0	-
COc1cc(OC)c(C#N)c(S(=O)(=O)Cc2ccccc2)c1	0	0	0	0	0	0	-
O=C1COc2ccc(-c3csc(NCCc4ccccc4)n3)cc2N1	0	0	61	0	0	0	0
CS(=O)(=O)N1CCc2cc(-c3csc(NC(=O)CCc4ccccc4)n3)ccc21	-	0	-	-	-	0	-
CC1(OC(=O)CCc2ccccc2)C(=O)C=C2C=C(c3ccc(C#N)cc3)N(CCc3c[nH]c4ccccc34)C=C2C1=O (stereo not given)	0	0	79	0	0	0	0
CCOC(=O)N1CCN(C(=O)Nc2ccc3oc(C)nc3c2)CC1	0	0	61.7	0	0	0	0
Cc1ccc(NS(=O)(=O)c2ccccc2Cl)c2c1CC(C)(C)O2	0	0	109.4	0	0	0	59.2	Diaphorase 10uM=0;Diaphorase 30uM=0
O=C(NCc1ccco1)c1cccnc1Cl	0	0	0	0	0	0	-
CCOc1ccc(OCC)c(NC(=O)CSc2nnc(-c3ccc(F)cc3)o2)c1	-	0	-	-	-	0	-
COc1cc(N=Cc2c(CO)cnc(C)c2O)cc(OC)c1OC	-	-	63.3	0	0	-	68.3	Diaphorase 10uM=0;Diaphorase 30uM=0
Nc1ccccc1SC(CC(=O)c1ccccc1)c1cccc([N+](=O)[O-])c1 (stereo not given)	-	-	70	-	-	-	0
CCOC(=O)Cc1n[nH]c(=O)c2ccccc12	0	0	0	0	0	0	-
COc1ccc(C2(CNC(=O)c3ccc(OC)c([N+](=O)[O-])c3)CCCCC2)cc1OC	0	0	85.5	0	0	0	52.6	Diaphorase 10uM=53.5;Diaphorase 30uM=0
CCOC(=O)C1(Cc2ccccc2)CCCN(Cc2ccncc2)C1 (stereo not given)	0	0	0	0	0	0	-
CCn1c(COc2cccc(OC)c2)nnc1SCC(=O)Nc1ccccc1	-	0	-	-	-	0	-
COc1ccc(Cl)cc1C=CC=NNS(=O)(=O)c1ccc(C)cc1	-	-	0	-	0	-	-
CCOc1ccc2ccccc2c1/C=N/NC(=O)c1ccncc1	-	-	72.3	0	0	-	66.4	Diaphorase 10uM=60.8;Diaphorase 30uM=0
CCc1ccc2[nH]c(=O)c(CN(C3CCCCC3)C(CC)c3nnnn3C3CCCCC3)cc2c1 (stereo not given)	-	0	-	-	-	0	-
O=C1c2ccccc2C(=O)c2c(Nc3ccc(CCO)cc3)ccc(O)c21	0	0	0	0	0	0	-
CCN1/C(=C/C(=O)c2ccco2)Sc2ccccc21	0	0	77	0	0	0	0
CC(C)(C)c1nc(Sc2ccc([N+](=O)[O-])cn2)n[nH]1	0	0	0	0	0	0	-

Compound activity from PubChem.
